In ChEMBL document CHEMBL4406888, “Synthesis of analogs of the Gwt1 inhibitor manogepix (APX001A) and in vitro evaluation against Cryptococcus spp” (Bioorg Med Chem Lett, 2019):
In brackets after ≈: the same amount, converted by molar mass.

Experiments:
[1] = system: Cryptococcus neoformans; assay: Antifungal activity against Cryptococcus neoformans incubated for 72 hrs by broth micro dilution method; format: functional
[2] = Half life in human liver microsomes at 1 uM preincubated for 5 mins followed by NADPH addition and measured for 45 mins by LC/MS analysis; format: ADME, Microsome; conditions: for t1/2: microsomes, 0.75 h, 1 µM
[3] = system: Cryptococcus gattii; assay: Antifungal activity against Cryptococcus gattii incubated for 72 hrs by broth micro dilution method; format: functional
[4] = system: HepG2; assay: Cytotoxicity against human HepG2 cells assessed as reduction in cell viability at 3 uM by CellTiter-Glo luminescent cell viability assay relative to control; format: cell-based; conditions: hepg2, 3 µM
[5] = target: T1, GPI-anchored wall transfer protein 1 (Candida albicans (strain SC5314 / ATCC MYA-2876) (Yeast)) (UniProt Q873N2); assay: Antifungal activity against Candida albicans GWT1 expressed in Saccharomyces cerevisiae assessed as overexpression ratio
T1 sequence (whole entry): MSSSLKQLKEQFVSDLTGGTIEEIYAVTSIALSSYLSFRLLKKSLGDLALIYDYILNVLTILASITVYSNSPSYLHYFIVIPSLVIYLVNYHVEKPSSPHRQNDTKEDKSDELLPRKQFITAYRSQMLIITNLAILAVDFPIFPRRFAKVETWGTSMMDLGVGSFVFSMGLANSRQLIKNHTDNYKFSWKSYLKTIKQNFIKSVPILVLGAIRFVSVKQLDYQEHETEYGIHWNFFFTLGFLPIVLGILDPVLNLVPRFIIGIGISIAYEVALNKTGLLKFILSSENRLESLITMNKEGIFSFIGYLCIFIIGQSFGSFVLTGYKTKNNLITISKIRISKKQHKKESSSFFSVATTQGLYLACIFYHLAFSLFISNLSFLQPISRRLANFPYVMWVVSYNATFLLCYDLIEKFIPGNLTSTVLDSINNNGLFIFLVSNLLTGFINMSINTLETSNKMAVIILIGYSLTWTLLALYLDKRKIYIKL
Method in brief: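 MICs measured against S. cerevisiae strains expressing high and low levels of Gwt1. The value is the ratio of the two strains' MICs.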

[6] = target: T2, PIGW (glucosaminyl-phosphatidylinositol-acyltransferase) (Homo sapiens, UniProt Q7Z7B1); assay: Inhibition of human PIGW expressed in Saccharomyces cerevisiae at 16 uM by spectrophotometric analysis relative to control; conditions: Saccharomyces cerevisiae expressing human PIGW
T2 sequence (Q7Z7B1 whole entry): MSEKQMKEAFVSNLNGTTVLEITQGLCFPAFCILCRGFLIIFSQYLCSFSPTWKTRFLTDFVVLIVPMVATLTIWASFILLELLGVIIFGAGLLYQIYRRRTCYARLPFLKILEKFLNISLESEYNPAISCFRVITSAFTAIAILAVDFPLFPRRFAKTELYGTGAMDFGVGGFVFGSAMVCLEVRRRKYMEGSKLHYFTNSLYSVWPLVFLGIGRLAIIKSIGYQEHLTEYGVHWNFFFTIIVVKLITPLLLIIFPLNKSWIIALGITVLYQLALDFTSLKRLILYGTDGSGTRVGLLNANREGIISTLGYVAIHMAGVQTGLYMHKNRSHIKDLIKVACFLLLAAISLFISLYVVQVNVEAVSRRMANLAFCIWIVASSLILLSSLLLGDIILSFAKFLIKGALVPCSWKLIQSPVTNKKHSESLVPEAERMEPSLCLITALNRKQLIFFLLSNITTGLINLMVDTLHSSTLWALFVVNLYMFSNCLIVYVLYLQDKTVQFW

Structure (SMILES) | MIC [1] [µg/mL] | t1/2 [2] [min] | MIC [3] [µg/mL] | half-life at 1 µM ([2]; liver microsomes) [min] | Cell viability (% of control) [4] [%] | Ratio [5] | inhibition at 16 µM [6] [%]
Nc1ncccc1-c1cc(Cc2ccc(Cc3ccc(F)o3)cc2)no1 | 0.016 (≈ 0.0458 µM) | 14.4 | 0.016 (≈ 0.0458 µM) | – | – | – | –
Nc1ncccc1-c1cc(Cc2ccc(OCc3ccncc3)cc2)no1 | 0.016 (≈ 0.0446 µM) | 17.3 | 0.008 (≈ 0.0223 µM) | – | – | – | –
Nc1ncccc1-c1cc(Cc2ccc(CCc3ccccc3)cc2)no1 | 0.5 (≈ 1.41 µM) | – | 0.5 (≈ 1.41 µM) | – | – | – | –
Nc1ncccc1-c1cc(Cc2ccc(OCC3CC3)nc2)no1 | 0.031 (≈ 0.0962 µM) | – | 0.016 (≈ 0.0496 µM) | – | – | – | –
Nc1ncccc1-c1cc(Cc2ccc(OCc3ccccc3F)nc2)no1 | 0.031 (≈ 0.0824 µM) | – | 0.031 (≈ 0.0824 µM) | – | – | – | –
Nc1ncccc1-c1cc(Cc2ccnc(OCCc3cccc(F)c3)c2)no1 | 0.5 (≈ 1.28 µM) | – | 1 (≈ 2.56 µM) | – | – | – | –
Nc1ncccc1-c1cc(Cc2ccc(Cn3cccn3)cc2)no1 | 0.25 (≈ 0.754 µM) | – | 0.063 (≈ 0.19 µM) | – | – | – | –
Nc1ncccc1-c1cc(Cc2ccc(Oc3cccc(F)n3)cc2)no1 | 0.008 (≈ 0.0221 µM) | 43 | 0.004 (≈ 0.011 µM) | – | 93 | 16 | 0
Nc1ncccc1-c1cc(Cc2ccc(OCc3cccc(Cl)c3)nc2)no1 | 0.016 (≈ 0.0407 µM) | – | 0.016 (≈ 0.0407 µM) | – | 98 | 4 | 80
Nc1ncccc1-c1cc(Cc2ccc(Cc3cccc(F)n3)cc2)no1 | 0.031 (≈ 0.086 µM) | – | 0.016 (≈ 0.0444 µM) | – | – | – | –
Nc1ncccc1-c1cc(Cc2ccc(OCc3cccc(F)c3)nc2)no1 | 0.016 (≈ 0.0425 µM) | 62.3 | 0.016 (≈ 0.0425 µM) | – | 97 | 8 | 5
Nc1ncccc1-c1cc(Cc2ccc(OCC3CCC3)nc2)no1 | 0.016 (≈ 0.0476 µM) | 4.65 | 0.008 (≈ 0.0238 µM) | – | – | – | –
Nc1ncccc1-c1cc(Cc2ccc(Oc3ccccn3)cc2)no1 | 0.016 (≈ 0.0465 µM) | 61.5 | 0.008 (≈ 0.0232 µM) | – | 77 | – | –
Nc1ncccc1-c1cc(Cc2ccc(OCc3ccncc3)nc2)no1 | 0.008 (≈ 0.0223 µM) | 20.3 | 0.008 (≈ 0.0223 µM) | – | – | – | –
Nc1ncccc1-c1cc(Cc2ccc(Cc3ccccc3)cc2)no1 | 0.031 (≈ 0.0908 µM) | – | 0.008 (≈ 0.0234 µM) | – | – | – | –
Nc1ncccc1-c1cc(Cc2ccnc(OCc3cccc(F)c3)c2)no1 | 0.031 (≈ 0.0824 µM) | – | 0.031 (≈ 0.0824 µM) | – | – | – | –
Cc1nccc(NCc2ccc(Cc3cc(-c4cccnc4N)on3)cc2)n1 | > 4 | – | > 4 | – | – | – | –
Nc1ncccc1-c1cc(Cc2ccc(COc3ccccn3)cc2)no1 [MANOGEPIX] | 0.25 (≈ 0.698 µM) | 49.9 | 0.125 (≈ 0.349 µM) | – | 98 | 8 | 0
Nc1ncccc1-c1cc(Cc2ccc(Oc3cccc(F)c3)nc2)no1 | 0.008 (≈ 0.0221 µM) | 93.9 | 0.016 (≈ 0.0442 µM) | – | 102 | 8 | 0
Cc1occc1COc1ccc(Cc2cc(-c3cccnc3N)on2)cn1 | 2 (≈ 5.52 µM) | – | 2 (≈ 5.52 µM) | – | – | – | –

Further lines, with some results ahead:

MIC [1] [µg/mL] | t1/2 [2] [min] | MIC [3] [µg/mL] | half-life at 1 µM ([2]; liver microsomes) [min] | Structure (SMILES) | Cell viability (% of control) [4] [%] | Ratio [5] | inhibition at 16 µM [6] [%]
0.016 (≈ 0.0459 µM) | – | 0.031 (≈ 0.089 µM) | – | Nc1ncccc1-c1cc(Cc2ccc(OCc3ccoc3)nc2)no1 | – | – | –
> 4 | – | > 4 | – | Nc1ncccc1-c1cc(Cc2ccc(CNCc3ccn[nH]3)cc2)no1 | – | – | –
0.016 (≈ 0.0483 µM) | 3.15 | 0.016 (≈ 0.0483 µM) | – | Nc1ncccc1-c1cc(Cc2ccc(Cc3ccco3)cc2)no1 | – | – | –
0.125 (≈ 0.351 µM) | – | 0.063 (≈ 0.177 µM) | – | Nc1ncccc1-c1cc(Cc2ccc(CNc3ccccc3)cc2)no1 | – | – | –
0.25 (≈ 0.64 µM) | – | 0.5 (≈ 1.28 µM) | – | CC(Oc1ccc(Cc2cc(-c3cccnc3N)on2)cn1)c1ccccc1F (configuration not stated) | – | – | –
0.031 (≈ 0.0794 µM) | – | 0.031 (≈ 0.0794 µM) | – | Nc1ncccc1-c1cc(Cc2ccc(OCCc3ccccc3F)nc2)no1 | – | – | –
0.031 (≈ 0.0867 µM) | – | 0.031 (≈ 0.0867 µM) | – | Nc1ncccc1-c1cc(Cc2ccc(OCc3ccccc3)cc2)no1 | – | – | –
0.063 (≈ 0.161 µM) | – | 0.063 (≈ 0.161 µM) | – | Nc1ncccc1-c1cc(Cc2ccc(OCCc3cccc(F)c3)nc2)no1 | – | – | –
0.016 (≈ 0.0442 µM) | – | 0.031 (≈ 0.0855 µM) | – | Nc1ncccc1-c1cc(Cc2ccc(Oc3ccccc3F)nc2)no1 | – | – | –
0.016 (≈ 0.0443 µM) | 37.1 | 0.016 (≈ 0.0443 µM) | – | Nc1ncccc1-c1cc(Cc2ccc(Nc3ccccc3F)nc2)no1 | – | – | –
0.25 (≈ 0.666 µM) | – | 0.25 (≈ 0.666 µM) | – | Nc1ncccc1-c1cc(Cc2ccc(CNc3cccc(F)n3)cc2)no1 | – | – | –
– | – | – | 40.8 | O=C(c1ccc(F)cc1)C1CCN(CCn2c(=O)[nH]c3ccccc3c2=O)CC1 [KETANSERIN] | – | – | –
0.125 (≈ 0.35 µM) | – | 0.063 (≈ 0.176 µM) | – | Nc1ncccc1-c1cc(Cc2ccc(COc3ccccc3)cc2)no1 | – | – | –
